Results: PubChem BioAssay AID2300 (The Scripps Research Institute Molecular Screening Center, 2010)
The whole screen tested about 320,000 compounds, of which about 380 (0.12%) were called active.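 How the source made its calls: active means percent inhibition above the cutoff of mean plus 3 SD of all tested compounds, set per screening campaign (cut at about 20% in these data); inactive means the rest.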 Only a selection was taken, and actives are over-represented in it overall.

The compounds below were run against Photoreceptor-specific nuclear receptor (Homo sapiens) (UniProt Q9Y5X4) (assay: disruption of NR2E3 corepressor interaction – biochemical, TR-FRET, GST-NR2E3, biotin-RetCOR, NR2E3 agonist project, primary screen (AID 2300;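 further: 0% = DMSO wells and 100% = biotin wells as full block of FRET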)). Conditions: 1536-well, at 4.78 µM, active compounds read high.
Photoreceptor-specific nuclear receptor (Homo sapiens), sequence (Q9Y5X4 whole entry, looked up, the tested form may be a part): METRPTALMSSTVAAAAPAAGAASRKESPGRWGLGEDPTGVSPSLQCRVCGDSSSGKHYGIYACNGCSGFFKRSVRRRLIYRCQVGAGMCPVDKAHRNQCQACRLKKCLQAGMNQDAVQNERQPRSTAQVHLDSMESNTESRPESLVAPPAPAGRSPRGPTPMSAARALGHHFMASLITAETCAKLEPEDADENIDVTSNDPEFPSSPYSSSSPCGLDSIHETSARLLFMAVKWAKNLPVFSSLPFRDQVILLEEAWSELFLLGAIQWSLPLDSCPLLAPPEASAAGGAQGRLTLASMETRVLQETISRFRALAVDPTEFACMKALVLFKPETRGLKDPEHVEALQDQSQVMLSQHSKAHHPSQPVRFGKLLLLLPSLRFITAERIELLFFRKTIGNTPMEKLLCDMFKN
In short: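 Material – GST-tagged NR2E3 plus biotinylated RetCOR corepressor · Quantity – NR2E3 fusion 1.35 nM · Times – 5 h incubation at 4 °C · Medium – pH 7.5 Tris-based buffer · Technique – TR-FRET, Eu(K)-anti-GST donor, streptavidin-D2 acceptor, ex 340, em 617/671 nm · Benchmarks – high control biotin, low control 0.6% DMSO · Format – 1536-well plates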

Q: `CCN(CC)S(=O)(=O)c1ccc(N(C)Cc2cccc(OC)c2OC)nc1` was tested. Which inhibition of corepressor binding did it give?
A: -0.21% (inactive)

Q: For `CCOc1ccc2nc(C(=O)N3CCCC(C)C3)sc2c1` (centres undefined), which inhibition of corepressor binding is on record?
A: -1.62% (inactive)

Q: With `CC1CCN(S(=O)(=O)c2ccc3c(c2)n(C)c(=O)n3C)CC1` as the compound, how does the inhibition of corepressor binding read?
A: 0.8% (inactive)

Q: `O=C(COC(=O)CNS(=O)(=O)c1ccc(F)c(F)c1F)NC1CCCC1` was tested. Which inhibition of corepressor binding did it give?
A: 1.54% (inactive)

Q: `Cc1ccc(CN2CCN(c3ccccc3Cl)CC2)o1` was tested. Which inhibition of corepressor binding did it give?
A: 0.07% (inactive)

Q: With `NNC(=O)CSc1nnc(-c2ccccc2)n1-c1ccccc1` as the compound, how does the inhibition of corepressor binding read?
A: 3.63% (inactive)

Q: For `O=C(COC(=O)c1ccccc1SCC(=O)NC1CCCCC1)NC1CCCCC1`, which inhibition of corepressor binding is on record?
A: -5.62% (inactive)

Q: `Cc1nc(N2CCOCC2)c2c(C)c(C(=O)Nc3ccc(C(F)(F)F)cc3)sc2n1` was tested. Which inhibition of corepressor binding did it give?
A: -0.86% (inactive)

Q: How did the inhibition of corepressor binding turn out when `ONC(=Nc1ccccc1)c1ccccc1Cl` was run?
A: -0.75% (inactive)

Q: How did the inhibition of corepressor binding turn out when `CC(=O)c1cccc(NC(=O)CN2C(=O)c3cccnc3Oc3ccc(Cl)cc32)c1` was run?
A: 1.24% (inactive)

Q: How did the inhibition of corepressor binding turn out when `COc1ccc(NC(=O)CN2C(=O)C(c3ccccc3)=NC23CCCCCC3)cc1OC` was run?
A: 1.4% (inactive)

Q: With `O=C(CNCc1ccco1)Nc1cc(S(=O)(=O)N2CCOCC2)ccc1N1CCCC1` as the compound, how does the inhibition of corepressor binding read?
A: 6.04% (inactive)

Q: Which inhibition of corepressor binding does the source give for `CCCOn1c(-n2nc(C)cc2C)nc2ccccc2c1=O` here?
A: -0.33% (inactive)

Q: For `Cc1ccc(Sc2ccncc2S(N)(=O)=O)cc1`, which inhibition of corepressor binding is on record?
A: 0.79% (inactive)

Q: For `CN(Cc1ccccc1)Cc1ccccc1F`, which inhibition of corepressor binding is on record?
A: 24.1% (active)

Q: With `CCc1cc2c(SCC(=O)Nc3ncc(Cl)c(C)c3Cl)ncnc2s1` as the compound, how does the inhibition of corepressor binding read?
A: 2.24% (inactive)

Q: `COC(C)(C)[C@]12CC(O)(C(C)C)ON1[C@H]1CCCCC1N2O` (some centres undefined) was tested. Which inhibition of corepressor binding did it give?
A: -1% (inactive)

Q: With `COC(=O)C1=NN(c2ccccc2)C2C(=O)N(c3ccccc3OC)C(=O)C12` (centres undefined) as the compound, how does the inhibition of corepressor binding read?
A: -1.01% (inactive)

Q: With `CC1(C)C2CCC1(CS(=O)(=O)NCCc1c[nH]c3ccccc13)C(=O)C2` (centres undefined) as the compound, how does the inhibition of corepressor binding read?
A: -2.06% (inactive)

Q: With `COc1ccc(N2CCN(C(=O)C3CCN(S(=O)(=O)c4ccc(C)cc4)CC3)CC2)cc1` as the compound, how does the inhibition of corepressor binding read?
A: 6.37% (inactive)

Q: `C/C(=N/O)c1ccc(N2C(=O)C3C4C=CC(C3C2=O)C2C3C(=O)N(c5ccc(/C(C)=N/O)cc5)C(=O)C3C42)cc1` (centres undefined) was tested. Which inhibition of corepressor binding did it give?
A: -3.35% (inactive)

Q: Which inhibition of corepressor binding does the source give for `CCOc1ccc(CCNC(=O)C2=C(C)C(=O)OC23CCC(C)CC3)cc1OCC` (centres undefined) here?
A: -3.37% (inactive)

Q: Which inhibition of corepressor binding does the source give for `C=CCOc1cccc(C2C(C(=O)c3ccc(C)o3)=C(O)C(=O)N2CCCn2ccnc2)c1` (centres undefined) here?
A: 25.8% (active)

Q: `COc1ccc(C(=O)OCC(=O)c2ccc(Cl)s2)c(OC)c1OC` was tested. Which inhibition of corepressor binding did it give?
A: -1.77% (inactive)

Q: `Cc1cc(C)c(C)c(S(=O)(=O)N2CCN(C(=O)c3ccc4c(=O)n5c(nc4c3)CCC5)CC2)c1C` was tested. Which inhibition of corepressor binding did it give?
A: -2.52% (inactive)

Q: How did the inhibition of corepressor binding turn out when `Cc1ccc(CN(N=Nc2nonc2N)c2nonc2N)c(C)c1` was run?
A: -0.3% (inactive)

Q: `CC(C)CCNc1nc(N2CCCC2)c2c(c1C#N)CCN(C)C2` was tested. Which inhibition of corepressor binding did it give?
A: -2.99% (inactive)

Q: With `O=C(NCCCNC(=O)NC1CCCCC1)NC1CCCCC1` as the compound, how does the inhibition of corepressor binding read?
A: 1.65% (inactive)

Q: With `Cc1ccc(C(=O)COC(=O)c2cccc(N3C(=O)c4c(C)nc5ccccc5c4C3=O)c2)cc1C` as the compound, how does the inhibition of corepressor binding read?
A: -4.34% (inactive)

Q: For `CCc1ccc(NC(=O)CN2CCC(C(=O)c3ccc(OC)cc3)CC2)cc1`, which inhibition of corepressor binding is on record?
A: 4.08% (inactive)

Q: Which inhibition of corepressor binding does the source give for `O=C(CCc1ccc(S(=O)(=O)N2CCOCC2)cc1)Nc1ccc2ccccc2c1` here?
A: 0.61% (inactive)

Q: How did the inhibition of corepressor binding turn out when `O=C(NCc1ccccn1)c1ccc2nc(-c3ccco3)c(-c3ccco3)nc2c1` was run?
A: 9.85% (inactive)

Q: How did the inhibition of corepressor binding turn out when `C/C(=N/NC(=O)CSc1ccccn1)c1ccc([N+](=O)[O-])cc1` was run?
A: 3.53% (inactive)

Q: How did the inhibition of corepressor binding turn out when `COc1cccc(N2C(=O)CN(Cc3ccccc3)C2=S)c1` was run?
A: -3.57% (inactive)

Q: `O=c1[nH]c(CCl)nc2cc(-c3ccc(Cl)cc3)sc12` was tested. Which inhibition of corepressor binding did it give?
A: 1.58% (inactive)

Q: Which inhibition of corepressor binding does the source give for `CCC1(CC)Cc2ccccc2-c2nc(CCl)[nH]c(=O)c21` here?
A: -2.67% (inactive)

Q: For `O=C(Nc1nccs1)C1CCN(S(=O)(=O)c2ccc(Cl)c(C(F)(F)F)c2)CC1`, which inhibition of corepressor binding is on record?
A: 5.22% (inactive)

Q: With `CCCCCCSc1nsc(N)n1` as the compound, how does the inhibition of corepressor binding read?
A: 3.46% (inactive)

Q: `O=C(CCNS(=O)(=O)c1cccs1)N1CCN(c2ccc(F)cc2)CC1` was tested. Which inhibition of corepressor binding did it give?
A: 0.06% (inactive)

Q: `CCOC(=O)c1ccc(NC(=S)N2CCCC2)cc1` was tested. Which inhibition of corepressor binding did it give?
A: 0.82% (inactive)

Q: Which inhibition of corepressor binding does the source give for `COCCNC(=O)Nc1ccc2nc(-c3ccco3)c(-c3ccco3)nc2c1` here?
A: 30.4% (active)

Q: `CN(CC(=O)NCc1ccc2c(c1)OCO2)CC(=O)Nc1ccc(F)c(F)c1F` was tested. Which inhibition of corepressor binding did it give?
A: 1.07% (inactive)

Q: `Cc1ccc(Nc2nc(Cl)c(C=O)s2)cc1` was tested. Which inhibition of corepressor binding did it give?
A: 3.15% (inactive)

Q: `Cn1c(=O)c(=O)n(C)c2cc(S(=O)(=O)CCC(=O)N3CCCCC3)ccc21` was tested. Which inhibition of corepressor binding did it give?
A: 1.89% (inactive)

Q: How did the inhibition of corepressor binding turn out when `N#C/C(=C/c1ccc(Cl)cc1)NC(=O)c1ccccc1` was run?
A: 0.97% (inactive)

Q: `O=[N+]([O-])c1ccc(Oc2ccc(F)cc2Br)c2ccncc12` was tested. Which inhibition of corepressor binding did it give?
A: 3.74% (inactive)

Q: With `Cc1ccccc1NC(=O)COc1cccc2c1CCNC2=O` as the compound, how does the inhibition of corepressor binding read?
A: -2.78% (inactive)

Q: Which inhibition of corepressor binding does the source give for `CCOc1ccc(NC(=O)N2CC=C(n3c(=O)[nH]c4ccccc43)CC2)cc1` here?
A: 1.76% (inactive)

Q: Which inhibition of corepressor binding does the source give for `CCCc1cc(=O)[nH]c(SCC(=O)Nc2sc3c(c2C#N)CCCC3)n1` here?
A: 1.75% (inactive)

Q: Which inhibition of corepressor binding does the source give for `CCc1ccc(CN(C)C(=O)C2CCC(=O)N(Cc3cccc(OC)c3)C2)nc1` (centres undefined) here?
A: -4.58% (inactive)

Q: Which inhibition of corepressor binding does the source give for `Oc1c(Br)cc(/C=N/NC(=S)NCC2CCCO2)cc1Br` (centres undefined) here?
A: 1.11% (inactive)

Q: `O=C1C(=O)N(CCN2CCOCC2)C(c2ccccn2)/C1=C(/O)c1ccc(Cl)cc1` (centres undefined) was tested. Which inhibition of corepressor binding did it give?
A: -1.05% (inactive)

Q: How did the inhibition of corepressor binding turn out when `COc1cccc(N(CC(=O)NCCSc2ccccn2)S(C)(=O)=O)c1` was run?
A: -2.09% (inactive)

Q: For `CC(C)(C)NC(=O)/C(=C/c1cccnc1)NC(=O)c1ccco1`, which inhibition of corepressor binding is on record?
A: -5.01% (inactive)

Q: Which inhibition of corepressor binding does the source give for `CCc1nn(CCCC(=O)NCc2ccc(C)cc2)c(=O)c2cc3occc3n12` here?
A: 1.62% (inactive)

Q: Which inhibition of corepressor binding does the source give for `Fc1ccc(CNc2nc3ccccc3n3nnnc23)cc1` here?
A: -0.09% (inactive)

Q: With `Cc1csc(Nc2ccc(Cl)cc2)[n+]1-c1ccc(Cl)cc1` as the compound, how does the inhibition of corepressor binding read?
A: -0.2% (inactive)

Q: For `O=C(NCCCN1CCOCC1)C1CCCN(S(=O)(=O)N2CCCCC2)C1` (centres undefined), which inhibition of corepressor binding is on record?
A: 0.58% (inactive)

Q: Which inhibition of corepressor binding does the source give for `CCCOc1ccc(C2C(C(=O)c3ccc(C)o3)=C(O)C(=O)N2CCCn2ccnc2)cc1` (centres undefined) here?
A: 11.4% (inactive)
